# Source: PubChem BioAssay (Columbia University Molecular Screening Center)
# This is one part of a sample in which hits are shown more often than they occur.
# Insulin prom act: TRM-6 insulin promoter activation. AID 1296. 130,000 compounds, 0.81% hits. TRM-6 cells (human fetal islet line), insulin promoter eGFP reporter, imaging; plate-scaled: unstimulated 0, stimulated control 100. activation, % at 2 µM;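 active = activation at 2 µM above a set limit, confirmed on inspection of the cell images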;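 also: share of cells whose green reporter signal exceeds an intensity cutoff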
#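 test system = TRM-6 insulin promoter–eGFP reporter cells | benchmarks = stimulated versus unstimulated wells as plate controls | read-out basis = percent cells above green-intensity threshold, converted to percent activation versus plate controls | detection = fixed-cell fluorescence microscopy, eGFP plus Hoechst | incubation = tamoxifen pre-incubation 15 h overnight, then compound exposure 48 h at 37 °C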
# Starred values were filed as active, the others as inactive; [ ] = dose if it differs, or a comment.
SMILES,Insulin prom act
CCNS(=O)(=O)c1ccc(CCC(=O)NCc2ccccc2)cc1,-7
O=C(c1ccccc1F)N1CCCC(c2ccccc2)C1 (stereo unspecified),3
CCOC(=O)c1c(CN2CCN(C)CC2)oc2ccc(OC)cc12,138*
COc1cc(/C=C\C(=O)NCc2ccc3c(c2)cc(C)n3C)cc(OC)c1OC,7
CCOc1ccc(C2=C(C=Nc3c(C)n(C)n(-c4ccccc4)c3=O)C(c3ccc(F)cc3)c3ccccc3O2)cc1 (stereo unspecified),-5
COCCNC(=S)NNc1cccc(C(=O)O)c1,-9
COc1nc(N)c(S(=O)(=O)c2ccc(C)cc2)cc1C#N,197*
COc1ccc(/C=N/NS(=O)(=O)c2ccccc2)cc1OS(=O)(=O)c1ccc(C)cc1,-7
CN(CCc1ccccn1)C(=S)NC(=O)c1ccco1,0
O=C(Nc1nc2ccccc2s1)C1=NN(c2ccccc2)C(=O)CC1,7
S=C(Nc1ccc2cn[nH]c2c1)Nc1ccccc1Cl,-64
COc1ccc(S(=O)(=O)NCC(c2cccnc2)N2CCN(c3ccccc3OC)CC2)cc1C (stereo unspecified),186*
CCN(CC)S(=O)(=O)c1cccc(C(=O)N2CC(O)CC2C(=O)O)c1 (stereo unspecified),443*
Cc1ccc(C)c(-n2nnnc2SCC(=O)NCCC2=CCCCC2)c1,708*
Cc1[nH]c2ccc(-c3n[nH]c(=S)n3-c3ccccc3)cc2c1C,-9
CCOc1cc(S(=O)(=O)NCc2ccc3c(c2)OCO3)c(C)cc1C,141*
CCCc1nnc(SCC(=O)N2CCOCC2)n1C,153
O=C(Nc1ncc(Cc2ccc(SC(F)F)cc2)s1)c1ccc(OC(F)F)cc1,157
COc1ccccc1/C=C/C(=O)OCC(=O)c1c(N)n(C)c(=O)n(C)c1=O,7
CC(C)OC(=S)N/C(=N\S(=O)(=O)c1ccccc1)c1ccccc1,-4
COc1ccc(C(=O)N2CCCC(CCC(=O)NCc3ccc(F)c(F)c3)C2)o1 (stereo unspecified),133
COc1ccc(F)cc1S(=O)(=O)N1CCCN(S(=O)(=O)c2cc(F)ccc2OC)CC1,-75
COc1cc(NC(=S)NCCN2CCOCC2)cc(OC)c1,-64
CCC(C)C(NC(=O)C(C)NC(=O)CNC(=O)CNC(=O)OCc1ccccc1)C(=O)OC (stereo unspecified),343
Cc1ccc[n+](/C(C(=S)NCc2ccco2)=C(/[O-])c2ccccc2Cl)c1,287
SMILES,Insulin prom act
O=C(CC1NCCc2ccccc21)Nc1ccccc1 (stereo unspecified),7
CC1SC(c2cccc(Cl)c2)NC1=O (stereo unspecified),7
COc1cc(NS(=O)(=O)c2ccc(Nc3nc(-c4ccccc4)cs3)cc2)nc(OC)n1,-3
CCCC(C)c1nnc(NC(=O)c2cc(C(=O)OC)cc([N+](=O)[O-])c2)s1 (stereo unspecified),-7
CCOc1ccc(NC(=O)C(C)Oc2ccccc2C(=O)Nc2ccc(C)c(Cl)c2)cc1 (stereo unspecified),-8
COC(=O)c1ccc(NS(=O)(=O)c2ccc(SC)cc2)cc1,730*
Cc1c(C(=O)OCC(=O)NCc2ccc3c(c2)OCO3)cccc1[N+](=O)[O-],-7
CCN(CC)S(=O)(=O)c1cc(C(=O)OCC(=O)Nc2cccc(C)c2C)ccc1F,0
CCOc1cc(CNCCCN2CCOCC2)ccc1OCC(=O)NC(C)(C)C,-6
S=C(NCc1ccccc1)N1CCn2cccc2C1c1cccnc1 (stereo unspecified),124*
COc1cccc(CSc2nnc(-c3ccc(F)cc3)o2)c1,6
O=C(OCC(=O)N1CCN(C(=O)c2ccco2)CC1)c1cc(-c2cccc(Br)c2)nc2ccccc12,7
O=C(c1c[nH]c2ccc(S(=O)(=O)N3CCC4(CC3)OCCO4)cc2c1=O)N1CCOCC1,0
Cc1ccc(CC2SC(=O)NC2=O)cc1Cl (stereo unspecified),9
COc1ccc(NC(=O)C(NC(=O)CC2NC(=O)NC2=O)c2ccccc2)cc1 (stereo unspecified),0
Cc1sccc1C1C(C#N)=C(N)SC(N)=C1C#N,276
O=C(CSc1nnc(-c2ccco2)n1-c1ccccc1)N1CCOCC1,3
COc1ccc(OC)c(NC(=O)CSc2nnc(CNC(=O)COc3ccc(Cl)cc3)o2)c1,129*
NC(=O)[C@@H]1CCCCNc2c(I)cc([N+](=O)[O-])cc2C(=O)N[C@@H](CCC(=O)O)C(=O)N[C@@H](CO)C(=O)N1,-60
CC(C)(C)C(=O)NC(=S)NNC(=O)c1ccc(-c2ccccc2)cc1,-81
O=S(=O)(c1ccccc1F)N1CCN(Cc2nc3ccccc3[nH]2)CC1,-2
Cc1nc(N(C)C)ncc1C(=O)O,2
CCC(C)N(CC(=O)Nc1cccc(C)c1C)C(=O)CCl (stereo unspecified),-100
O=C(CSc1nnnn1-c1cccc2c1CCCC2)N1CCCCC1,206
C/C(=N\NC(=O)c1c(Cl)c(C)nn1C)c1cccc(NC(=O)COc2ccc(Cl)cc2)c1,-3
SMILES,Insulin prom act
C/C(=N\NC(=O)c1nn(C)c(C)c1Br)c1cccc(NC(=O)c2ccoc2C)c1,8
O=S(=O)([O-])CCC[n+]1c(/C=C\Nc2ccccc2)oc2ccc(-c3ccccc3)cc21,376*
Cc1nc2ccccc2n2c(-c3ccccc3)c3c(=O)n(C)c(=O)n(C)c3c12,171
CCc1ccc(S(=O)(=O)/N=C2/C=C(Sc3ncn[nH]3)C(=O)c3ccccc32)cc1,169
COC(=O)c1sccc1NC(=O)CN(C)NS(=O)(=O)c1ccc(F)cc1,4
Cc1ncc([N+](=O)[O-])n1CCOC(=O)Nc1ccc(Cl)c(Cl)c1,0
O=C(NCC1(c2ccccc2)CCCC1)c1cccc(Br)c1,9
Cc1ccc(C(=O)N/C(=C\c2cccs2)C(=O)NC2CCCCC2)cc1,400*
CN(C)c1ccc(/C=C2\CCC/C(=C\c3ccccc3)C2=O)cc1,120
CC1CCC(C(C)C)C(OC(=O)CSc2nnc(N)s2)C1 (stereo unspecified),6
Cc1cc(C)cc(OCC(=O)Nc2nonc2NC(=O)COc2cc(C)cc(C)c2)c1,-6
O=[N+]([O-])c1ccc(Cc2nnc(-c3ccccc3Cl)o2)cc1,344*
O=C(c1cc2cc(Cl)ccc2oc1=O)N1CCCC1,294
COc1ccc(/C=N/NC(=O)CC2N=C(Cc3ccccc3)NNC2=O)cc1OC (stereo unspecified),7
Nc1c(C(=O)Nc2ccccc2)sc2nc(-c3ccco3)ccc12,-80
C/C(=N\NC(=O)CC(C)C)c1ccc(N2CCCCC2)cc1,8
O=C(CN1C(=O)/C(=C/c2ccccc2F)Sc2ccccc21)N1CCN(c2ccccn2)CC1,109
N#CC1=C(N)C(C#N)(C#N)C(c2cccnc2)C2CN(C(=O)OCc3ccccc3)CC=C12 (stereo unspecified),115
CCN1/C(=C\C=C(C(C)=O)C(C)=O)Sc2ccccc21,669*
Cc1ccsc1C(=O)Nc1cccc(S(=O)(=O)N(C)C)c1,431*
Cc1cc(C)c(NS(=O)(=O)c2ccc(NC(=O)CCC(=O)O)cc2)c(C)c1,-8
CCOc1cc(S(=O)(=O)N2CCOCC2)ccc1F,-81
COc1cc(CCN2C(=O)N[C@@H](CCc3ccccc3)C(C(C)=O)=C2C)cc(OC)c1OC,-9
CCC(C(=O)NC1CCCC1)N(C(=O)Cn1nnc(-c2ccc(C)o2)n1)c1cnc2ccccc2c1 (stereo unspecified),160*
CCOC(=O)C(C(=O)N1CCOCC1)C1CCCCC1 (stereo unspecified),286
SMILES,Insulin prom act
CCn1ncc(/C=N/NS(=O)(=O)c2ccc(Cl)cc2)c1C,6
COc1cccc(NC(=S)N(CCc2c(C)[nH]c3ccc(C)cc23)Cc2cccs2)c1,-5
Cc1ccc2nc(SCC(=O)NNC(=O)c3ccccc3)[nH]c2c1,0
Cc1ccc(Nc2nnc(SCc3nc4ccccc4c(=O)[nH]3)s2)cc1,-6
C=C(C)c1cccc(C(C)(C)NC(=O)Nc2ncccn2)c1,-3
COc1ccc(OC)c(NC(=O)CN2CCC(C(=O)c3ccc(C)cc3)CC2)c1,-83
Cc1cc(C)cc(OCC(=O)NC2=NCCS2)c1,-8
CC(C)(C)c1cc(C(=O)N2CCN(c3ncccn3)CC2)ccn1,-64
